Test results published in ChEMBL document CHEMBL3817745, “Structure-Activity Relationship for the 4(3H)-Quinazolinone Antibacterials” (J Med Chem, 2016).
≈ marks a conversion by molar mass, not a printed value.

Columns and labels:
Staphylococcus aureus [1] = assay: Antibacterial activity against mecA-positive multidrug resistant Staphylococcus aureus COL NRS100 incubated for 16 to 20 hrs by microdilution method; type: functional
HepG2 = assay: Cytotoxicity against human HepG2 cells incubated for 16 hrs by XTT assay; type: cell-based; details: HepG2, 16 h
In short: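 HepG2 cells were tested with an XTT viability read-out, in triplicate. IC50 was obtained by nonlinear regression.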

Streptococcus pyogenes = assay: Antibacterial activity against Streptococcus pyogenes ATCC 49399 incubated for 16 to 20 hrs by microdilution method; type: functional
In short: (§1)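 CLSI broth microdilution. 2-fold serial dilutions were made in cation-adjusted Mueller–Hinton broth, with 5% lysed horse blood added for Streptococcus strains, in triplicate. Inoculum 5×10^5 CFU/mL. Plates incubated 36 °C for 16–20 h. MIC taken as the lowest concentration visibly inhibiting growth.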

Acinetobacter baumannii = assay: Antibacterial activity against Acinetobacter baumannii ATCC 17961 incubated for 16 to 20 hrs by microdilution method; type: functional; in short: as §1
Bacillus cereus = assay: Antibacterial activity against Bacillus cereus ATCC 13061 incubated for 16 to 20 hrs by microdilution method; type: functional; in short: as §1
Enterococcus faecium = assay: Antibacterial activity against Enterococcus faecium NCTC 7171 incubated for 16 to 20 hrs by microdilution method; type: functional; in short: as §1
Staphylococcus aureus [2] = assay: Antibacterial activity against mecA-positive methicillin/oxacillin/tetracycline-resistant Staphylococcus aureus ATCC 27660 incubated for 16 to 20 hrs by microdilution method; type: functional
Streptococcus oralis = assay: Antibacterial activity against Streptococcus oralis ATCC 9811 incubated for 16 to 20 hrs by microdilution method; type: functional; in short: as §1
Staphylococcus aureus [3] = assay: Antibacterial activity against methicillin-susceptible Staphylococcus aureus ATCC 29213 incubated for 16 to 20 hrs by microdilution method; type: functional
Pseudomonas aeruginosa = assay: Antibacterial activity against Pseudomonas aeruginosa […] incubated for 16 to 20 hrs by microdilution method; type: functional; in short: as §1
Escherichia coli = assay: Antibacterial activity against Escherichia coli ATCC 25922 incubated for 16 to 20 hrs by microdilution method; type: functional; in short: as §1
Klebsiella aerogenes = assay: Antibacterial activity against Enterobacter aerogenes ATCC 35029 incubated for 16 to 20 hrs by microdilution method; type: functional; in short: as §1
Mus musculus [4] = assay: AUC (0 to last) in ICR mouse peritonitis model infected with methicillin resistant Staphylococcus aureus ATCC 27660 at 20 mg/kg, iv administered as single dose measured up to 8 hrs by UPLC analysis; type: ADME, organism-based; design: dose 20 mg/kg, time 0 - last, route intravenous; details: in vivo
In short: (§2)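 Fast PK: female ICR mice (n = 2 per time point) given single tail-vein iv injection at 5, 10 or 20 mg/kg in 25% DMSO/65% propylene glycol/10% water (2.5, 5 or 10 mg/mL); terminal cardiac blood at 5 min, 40 min, 2, 4, 8 h; plasma analysed by UPLC with internal standard calibration.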

Staphylococcus aureus [5] = assay: Antibacterial activity against vancomycin/methicillin-resistant Staphylococcus aureus VRS1 clinical isolate incubated for 16 to 20 hrs by microdilution method; type: functional
Klebsiella pneumoniae = assay: Antibacterial activity against Klebsiella pneumoniae ATCC 700603 incubated for 16 to 20 hrs by microdilution method; type: functional; in short: as §1
[6] = Hemolytic activity against human RBC at 64 ug/ml relative to control; type: ADME, cell-based, Erythrocyte; details: erythrocyte
In short: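 Hemolysis was measured at a fixed 64 μg/mL on a 10% red-cell suspension from heparinized human blood. Triton-X served as the positive control, and results are given as percent hemolysis.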

Staphylococcus aureus [7] = assay: Antibacterial activity against vancomycin/methicillin-resistant Staphylococcus aureus VRS2 clinical isolate incubated for 16 to 20 hrs by microdilution method; type: functional
Staphylococcus aureus [8] = assay: Antibacterial activity against mecA-positive multidrug resistant Staphylococcus aureus NRS120 incubated for 16 to 20 hrs by microdilution method; type: functional
[9] = tested on: Staphylococcus epidermidis; assay: Antibacterial activity against Staphylococcus epidermidis ATCC 35547 incubated for 16 to 20 hrs by microdilution method; type: functional; in short: as §1
Enterococcus faecalis [10] = assay: Antibacterial activity against vancomycin-resistant Enterococcus faecalis 99 clinical isolate incubated for 16 to 20 hrs by microdilution method; type: functional
Bacillus licheniformis = assay: Antibacterial activity against Bacillus licheniformis ATCC 12759 incubated for 16 to 20 hrs by microdilution method; type: functional; in short: as §1
[11] = tested on: Staphylococcus haemolyticus; assay: Antibacterial activity against Staphylococcus haemolyticus ATCC 29970 incubated for 16 to 20 hrs by microdilution method; type: functional
Enterococcus faecalis [12] = assay: Antibacterial activity against methicillin-susceptible Enterococcus faecalis ATCC 29212 incubated for 16 to 20 hrs by microdilution method; type: functional; in short: as §1
Mus musculus [13] = assay: AUC (0 to last) in ICR mouse peritonitis model infected with methicillin resistant Staphylococcus aureus ATCC 27660 at 5 mg/kg, iv administered as single dose measured up to 8 hrs by UPLC analysis; type: ADME, organism-based; design: dose 5 mg/kg, route intravenous, time 0 - last; details: in vivo; in short: as §2
[14] = Ratio of hemolytic concentration for human RBC to MIC for methicillin-susceptible Staphylococcus aureus ATCC 29213
[15] = Ratio of IC50 for human HepG2 cells to MIC for methicillin-susceptible Staphylococcus aureus ATCC 29213
In short: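 HepG2 XTT cytotoxicity in triplicate, IC50 by nonlinear regression, divided by broth-microdilution MIC for ATCC 29213.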

O=C(O)c1cccc(-n2c(/C=C/c3ccc(F)cc3)nc3ccccc3c2=O)c1
MIC (Staphylococcus aureus [1]): 8 µg/mL (≈ 20.7 µM) | IC50 (HepG2): 95.5 µg/mL (≈ 247 µM) | MIC (Streptococcus pyogenes): 128 µg/mL (≈ 331 µM) | MIC (Acinetobacter baumannii): ≥ 16 µg/mL | MIC (Bacillus cereus): > 128 µg/mL | MIC (Enterococcus faecium): > 128 µg/mL | MIC (Staphylococcus aureus [2]): 2 µg/mL (≈ 5.18 µM) | MIC (Streptococcus oralis): 128 µg/mL (≈ 331 µM) | MIC (Staphylococcus aureus [3]): 1 µg/mL (≈ 2.59 µM) | MIC (Pseudomonas aeruginosa): ≥ 16 µg/mL | MIC (Escherichia coli): ≥ 16 µg/mL | MIC (Klebsiella aerogenes): ≥ 16 µg/mL | AUClast (Mus musculus [4]): 2560 µg·min/mL | MIC (Staphylococcus aureus [5]): 8 µg/mL (≈ 20.7 µM) | MIC (Klebsiella pneumoniae): ≥ 16 µg/mL | Activity [6]: < 1% | MIC (Staphylococcus aureus [7]): 1 µg/mL (≈ 2.59 µM) | MIC (Staphylococcus aureus [8]): 8 µg/mL (≈ 20.7 µM) | MIC [9]: 0.125 µg/mL (≈ 0.324 µM) | MIC (Enterococcus faecalis [10]): > 128 µg/mL | MIC (Bacillus licheniformis): > 128 µg/mL | MIC [11]: 0.25 µg/mL (≈ 0.647 µM) | MIC (Enterococcus faecalis [12]): > 128 µg/mL

O=c1c2ccccc2nc(/C=C/c2ccc(F)cc2)n1-c1cccc(O)c1
IC50 (HepG2): 16.4 µg/mL (≈ 45.8 µM) | AUClast (Mus musculus [13]): 466 µg·min/mL | MIC (Acinetobacter baumannii): ≥ 16 µg/mL | Ratio [14]: > 120 | MIC (Enterococcus faecium): ≥ 8 µg/mL | MIC (Staphylococcus aureus [3]): 0.25 µg/mL (≈ 0.698 µM) | MIC (Pseudomonas aeruginosa): ≥ 16 µg/mL | MIC (Escherichia coli): ≥ 16 µg/mL | MIC (Klebsiella aerogenes): ≥ 16 µg/mL | MIC (Klebsiella pneumoniae): ≥ 16 µg/mL | Activity [6]: < 1% | Ratio [15]: >30
